Source: ChEMBL document CHEMBL3045616, “Synthetic pyrazole derivatives as growth inhibitors of some phytopathogenic fungi” (J Agric Food Chem, 2007)

Tests used:
Pyricularia grisea [1] = assay: microbe, parasite or virus in culture; type: functional; conditions: ATCC 64413, 120 h, read-out: GI
Pyricularia grisea [2] = assay: microbe, parasite or virus in culture; type: functional; conditions: ATCC 64413, 120 h, read-out: GI; remark: listed apart in the source
Botrytis cinerea [3] = assay: Antifungal activity against logarithmic phase of Botryotinia fuckeliana ATCC 48339 assessed as growth inhibition at 10 ug/ml measured at 5 days post-drug treatment; type: functional; conditions: ATCC 48339, 120 h, read-out: GI
Procedure, shortened: (§1)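 Log-phase mycelium (from 10 mm stationary-phase disks grown on cellophane over PDA, pH 5.6, 26 ± 1 °C) moved to PDA with compound added from DMSO stock at 45 °C. Final concentrations were 10, 50 or 100 µg mL^-1, with 0.1% DMSO in test and control media. Colony diameter was read daily for 5 days, in triplicate, as % of untreated control.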

Botrytis cinerea [4] = assay: Antifungal activity against logarithmic phase of Botryotinia fuckeliana ATCC 48339 assessed as growth inhibition at 100 ug/ml measured at 5 days post-drug treatment; type: functional; conditions: ATCC 48339, 120 h, read-out: GI
Procedure, shortened: as §1

Globisporangium ultimum [5] = assay: Antifungal activity against logarithmic phase of Pythium ultimum ATCC 58812 assessed as growth inhibition at 100 ug/ml measured at 5 days post-drug treatment; type: functional; conditions: ATCC 58812, 120 h, read-out: GI
Procedure, shortened: as §1

Botrytis cinerea [6] = assay: Antifungal activity against logarithmic phase of Botryotinia fuckeliana ATCC 48339 assessed as growth inhibition at 50 ug/ml measured at 5 days post-drug treatment; type: functional; conditions: ATCC 48339, 120 h, read-out: GI
Procedure, shortened: as §1

Globisporangium ultimum [7] = assay: Antifungal activity against logarithmic phase of Pythium ultimum ATCC 58812 assessed as growth inhibition at 10 ug/ml measured at 5 days post-drug treatment; type: functional; conditions: ATCC 58812, 120 h, read-out: GI
Procedure, shortened: as §1

Globisporangium ultimum [8] = assay: Antifungal activity against logarithmic phase of Pythium ultimum ATCC 58812 assessed as growth inhibition at 50 ug/ml measured at 5 days post-drug treatment; type: functional; conditions: ATCC 58812, 120 h, read-out: GI
Procedure, shortened: as §1

Pyricularia grisea [9] = assay: microbe, parasite or virus in culture; type: functional; conditions: ATCC 64413, 120 h, read-out: GI; remark: listed apart in the source
Pyricularia grisea [10] = assay: microbe, parasite or virus in culture; type: functional, organism-based; conditions: ATCC 64413, 120 h
Globisporangium ultimum [11] = assay: Antifungal activity against logarithmic phase of Pythium ultimum Trow ATCC 58812 assessed as growth inhibition measured at 5 days post-drug treatment; type: functional, organism-based; conditions: ATCC 58812, 120 h
Procedure, shortened: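 Log-phase mycelium grown on cellophane over PDA (pH 5.6, 26 ± 1 °C) moved to PDA containing compound at 10, 50 and 100 µg mL^-1 final, with 0.1% DMSO in test and control media. Colony diameter was measured daily for 5 days, in triplicate, relative to untreated controls. IC50 came from curves of activity (%) versus log inhibitor concentration.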

Structure (SMILES) | inhibition of growth at 50 µg/mL (Pyricularia grisea [1]) [%] | inhibition of growth at 100 µg/mL (Pyricularia grisea [2]) [%] | inhibition of growth at 10 µg/mL (Botrytis cinerea [3]) [%] | inhibition of growth at 100 µg/mL (Botrytis cinerea [4]) [%] | inhibition of growth at 100 µg/mL (Globisporangium ultimum [5]) [%] | inhibition of growth at 50 µg/mL (Botrytis cinerea [6]) [%] | inhibition of growth at 10 µg/mL (Globisporangium ultimum [7]) [%] | inhibition of growth at 50 µg/mL (Globisporangium ultimum [8]) [%] | inhibition of growth at 10 µg/mL (Pyricularia grisea [9]) [%] | IC50 (Pyricularia grisea [10]) [µM] | IC50 (Globisporangium ultimum [11]) [µM]
CCCCNC(=S)Nc1[nH]ncc1C(=O)OCC | 8.6 | 10 | 4.7 | 32.4 | 10.4 | 15.1 |  |  |  |  | 
CCOC(=O)c1cn[nH]c1NC(=S)NC1CCCCC1 | 26.7 | 36 |  |  | 63.9 |  | 44.4 | 59 | 29.8 |  | 
O=c1c2cn[nH]c2[nH]c(=S)n1-c1ccc(Br)cc1 | 18 | 20 |  |  | 61.8 |  |  | 22.5 |  |  | 
CCNC(=S)Nc1[nH]ncc1C(=O)OCC | 18.1 | 28.9 |  |  | 20 |  |  |  | 13.8 |  | 
CCOC(=O)c1cn[nH]c1NC(=S)Nc1ccc([N+](=O)[O-])cc1 | 15.6 | 17.7 | 13.2 | 37.9 | 63.4 | 33 | 27.2 | 36 | 13 |  | 
COC(=O)c1c(C(=O)NC2CC2)nn(C)c1C |  | 3.4 |  | 3.2 | 7.7 | 4 | 4.8 | 4.3 |  |  | 
Cc1[nH]nc(C(=O)NC2CC2)c1C(=O)O | 5.9 | 9 |  | 19.2 | 39.9 | 10.6 | 3.2 | 32.9 | 3.6 |  | 
CCOC(=O)c1cn[nH]c1NC(=S)Nc1cccc(C(F)(F)F)c1 | 46.3 | 51 |  | 23.2 | 28 |  | 23 | 24.2 | 29.4 | 224 | 
Cc1cccc2sc3nncn3c12 [TRICYCLAZOLE] | 24 | 62 |  |  |  |  |  |  | 0 | 474 | 
COC(=O)N(OC)c1ccccc1COc1ccn(-c2ccc(Cl)cc2)n1 [PYRACLOSTROBIN] |  |  |  |  | 100 |  | 100 | 100 |  |  | < 10
O=c1c2cn[nH]c2[nH]c(=S)n1Cc1ccccc1 | 23.4 | 44.4 | 13.5 | 31.9 | 78 | 23.4 | 44.1 | 64.6 | 0.5 |  | 66
CCOC(=O)c1cn[nH]c1NC(=S)NCc1ccccc1 | 35.6 | 41.4 | 0 | 32 | 38.3 | 26 | 3.7 | 34.6 | 15.8 |  | 
Cc1c(C(=O)O)c(C(=O)NC(C)(C)C)nn1-c1c(Cl)cc(C(F)(F)F)cc1Cl | 20.6 | 24.4 | 17.3 | 27.5 | 54.7 | 22.6 | 1.9 | 37.9 |  |  | 
Cc1onc(C(=O)NC(C)(C)C)c1C(=O)O |  |  | 4.3 | 18.2 | 40.2 | 13.3 | 9.7 | 15.8 |  |  | 
COC(=O)c1c(C(=O)O)nn(C)c1C |  | 8.4 |  | 3.3 |  |  |  |  |  |  | 
Cc1c(C(=O)O)c(C(=O)NC(C)(C)C)nn1C | 4.1 | 5.8 |  | 61.9 | 41.3 | 9.6 |  | 12.5 | 0.9 |  | 
O=c1c2cn[nH]c2[nH]c(=S)n1-c1ccc(Cl)cc1 |  |  |  | 31.7 | 37.8 |  | 1.7 | 12.2 |  |  | 
O=c1c2cn[nH]c2[nH]c(=S)n1-c1cccc(Cl)c1 | 1 | 5 |  | 27.3 | 10.8 | 8.5 | 2.2 | 4.1 |  |  | 
Cc1onc(C(=O)NC2CC2)c1C(=O)O | 2.3 | 8.97 | 3.8 |  | 53.5 |  | 46 | 46.6 |  |  | 
CCn1c(=S)[nH]c2[nH]ncc2c1=O | 3.6 | 4.1 |  |  |  |  |  |  |  |  | 
CCOC(=O)c1cn[nH]c1NC(=S)Nc1ccc(Br)cc1 | 27.1 | 27.2 |  | 16.3 | 3.1 |  |  | 2 | 16.1 |  | 
O=c1c2cn[nH]c2[nH]c(=S)n1-c1cccc(C(F)(F)F)c1 | 1.4 | 4.1 | 0.5 | 7.2 | 57.8 | 1 | 17.2 | 34.5 |  |  | 
O=c1c2cn[nH]c2[nH]c(=S)n1-c1ccc([N+](=O)[O-])cc1 |  |  |  | 2.1 | 13.7 |  | 4.6 | 8.7 |  |  | 
Cc1c(C(=O)O)c(C(=O)NC(C)(C)C)nn1-c1ccccc1 | 3.8 | 13.9 | 39.5 | 60.5 | 83.4 | 43.1 | 12.1 | 82.3 | 0.6 |  | 79
CCOC(=O)c1c[nH]nc1N=C(S)Nc1ccc(Cl)cc1 | 33.6 | 36.7 |  | 46.2 | 61.5 | 21 | 38 | 52.9 | 21.4 |  | 
Cc1c(C(=O)O)c(C(=O)NC2CC2)nn1C | 4.3 | 8.6 | 3 | 19.8 | 11.4 | 9.9 |  | 6.6 |  |  | 
